Assay results taken from ChEMBL document CHEMBL1121685, “Development of new mitomycin C and porfiromycin analogues” (J Med Chem, 1981).

Assays:
Mus musculus [1] = species: Mus musculus; assay: Degree of leukopenia produced by compound is assessed form Percent change in white cells on days 5; format: functional
In short: (§1)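 BDG₁ male mice received a single ip dose on day 0. The dose series topped out at the LD₅₀ level, or at twice the optimal dose for some agents. Total white blood cell count was taken on days 3, 5 and 7 and expressed as % change from untreated controls. Significance was set at p ≤ 0.05 or p ≤ 0.01.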

Mus musculus [2] = assay: Effect of compound on total white blood cell count in BDG1 male mice, after intraperitoneal administration at a dose 29.6 mg/kg on day 7; format: functional; in short: as §1
Mus musculus [3] = species: Mus musculus; assay: Half-wave potential produced by the compound at their optimal dose; format: functional; parameters: unit not given here
Mus musculus [4] = assay: Effect of compound on total white blood cell count in BDG1 male mice, after intraperitoneal administration at a dose of 39.4 mg/kg on day 5; format: functional
In short: (§2)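 Single ip dose given on day 0 to BDG1 male mice over a descending dose series. Total white blood cell count is expressed as % change from untreated control on days 3, 5 and 7. Significance is flagged at p ≤ 0.05 and p ≤ 0.01.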

Mus musculus [5] = assay: Effect of compound on total white blood cell count in BDG1 male mice, after intraperitoneal administration at a dose of 39.4 mg/kg on day 3; format: functional; in short: as §2
Mus musculus [6] = assay: Effect of compound on total white blood cell count in BDG1 male mice, after intraperitoneal administration at a dose of 22.2 mg/kg on day 3; format: functional; in short: as §2
Mus musculus [7] = assay: Effect of compound on total white blood cell count in BDG1 male mice, after intraperitoneal administration at a dose of 22.2 mg/kg on day 5; format: functional; in short: as §2
Mus musculus [8] = assay: Effect of compound on total white blood cell count in BDG1 male mice, after intraperitoneal administration at a dose of 22.2 mg/kg on day 7; format: functional; in short: as §2
Mus musculus [9] = assay: Effect of compound on total white blood cell count in BDG1 male mice, after intraperitoneal administration at a dose of 29.6 mg/kg on day 3; format: functional; in short: as §2
Mus musculus [10] = assay: Effect of compound on total white blood cell count in BDG1 male mice, after intraperitoneal administration at a dose of 29.6 mg/kg on day 5; format: functional; in short: as §2
Mus musculus [11] = assay: Effect of compound on total white blood cell count in BDG1 male mice, after intraperitoneal administration at a dose of 50.9 mg/kg on day 3; format: functional
In short: (§3)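 Single ip dose given on day 0 to BDG₁ male mice. Total white blood cell count measured on days 3, 5 and 7, expressed as % change from control. Highest dose was at the LD₅₀, or at twice the optimal dose where so footnoted. Significance reported at p ≤ 0.05 and p ≤ 0.01. D marks death of one or more mice.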

Mus musculus [12] = assay: Effect of compound on total white blood cell count in BDG1 male mice, after intraperitoneal administration at a dose of 50.9 mg/kg on day 7; format: functional; in short: as §3
Mus musculus [13] = assay: Minimum effective dose that show activity against P-388 murine leukemia cells in CDF1 female mice, after intraperitoneal administration (optimal dose is 12.8 mg/kg); format: functional; settings: P388, ip, read-out: MED
In short: (§4)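 10⁶ P-388 ascites cells implanted ip in CDF₁ female mice. Six mice per dose, 10 saline-injected controls, and a concurrent mitomycin C reference group. %T/C = median survival time of treated/control × 100. MED is the lowest dose giving %T/C > 125. Therapeutic ratio = optimal dose/MED.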

Mus musculus [14] = assay: Number of tumored survivors, 45 days after administration of compound at a dose of 18 mg/kg/day in mice; format: functional
Mus musculus [15] = assay: Activity of compound dose of 1.13 mg/kg/day against Murine B-16 Melanocarcinoma in mice; format: functional
Mus musculus [16] = assay: Activity of compound dose of 18 mg/kg/day against Murine B-16 Melanocarcinoma in mice; format: functional
Mus musculus [17] = assay: Activity of compound dose of 2.25 mg/kg/day against Murine B-16 Melanocarcinoma in mice; format: functional
Mus musculus [18] = assay: Activity of compound dose of 36 mg/kg/day against Murine B-16 Melanocarcinoma in mice; format: functional
Mus musculus [19] = assay: Activity of compound dose of 4.5 mg/kg/day against Murine B-16 Melanocarcinoma in mice; format: functional
Mus musculus [20] = assay: Activity of compound dose of 9 mg/kg/day against Murine B-16 Melanocarcinoma in mice; format: functional
Mus musculus [21] = assay: Antitumor activity against P-388 murine leukemia cells in CDF1 female mice after intraperitoneal administration at the specified optimal dose of 12.8 mg/kg; format: functional
Mus musculus [22] = assay: Number of cured survivors, 45 days after administration of compound at a dose of 18 mg/kg/day in mice; format: functional
[23] = Therapeutic ratio is expressed as ratio of optimal dose and minimum effective dose; format: ADME; settings: mouse; read-out: TR; in short: as §4
Mus musculus [24] = assay: Number of cured survivors, 45 days after administration of compound at a dose of 36 mg/kg/day in mice; format: functional
Mus musculus [25] = assay: Antitumor activity against P-388 murine leukemia cells in CDF1 female mice after intraperitoneal administration at the specified optimal dose of 51.2 mg/kg; format: functional

Structure (SMILES): COC12[C@@H]3N[C@@H]3CN1C1=C(C(=O)C(NCc3ccco3)=C(C)C1=O)[C@@H]2COC(N)=O (stereo partly specified)
- Change (Mus musculus [1]): -54%
- Change (Mus musculus [2]): 0%
- E1/2 (Mus musculus [3]): -0.39
- Change (Mus musculus [4]): -74%
- Change (Mus musculus [5]): -84%
- Change (Mus musculus [6]): -70%
- Change (Mus musculus [7]): 62%
- Change (Mus musculus [8]): -1%
- Change (Mus musculus [9]): -78%
- Change (Mus musculus [10]): -67%
- Change (Mus musculus [11]): -76%
- Change (Mus musculus [12]): -64%
- minimal effective dose (Mus musculus [13]): < 0.4 mg/kg
- Survivors (Mus musculus [14]): 1
- T/C (Mus musculus [15]): 125%
- T/C (Mus musculus [16]): 219%
- T/C (Mus musculus [17]): 148%
- T/C (Mus musculus [18]): 247%
- T/C (Mus musculus [19]): 170%
- T/C (Mus musculus [20]): 186%
- T/C (Mus musculus [21]): 276%
- Survivors (Mus musculus [22]): 3
- selectivity ratio [23]: > 32
- Survivors (Mus musculus [24]): 6

Structure (SMILES): COC12[C@@H](COC(N)=O)C3=C(C(=O)C(C)=C(NCCCl)C3=O)N1C[C@@H]1[C@H]2N1C (stereo partly specified)
- T/C (Mus musculus [25]): 205%
- selectivity ratio [23]: 8
